Data taken from ChEMBL document CHEMBL4184105, “Synthesis and biological evaluation of novel mono- and bivalent ASGP-R-targeted drug-conjugates” (Bioorg Med Chem Lett, 2018).
The source made the active and inactive calls. The calls are words filed in the database; no cut-off is given here.

How the values were obtained:
[1] = Binding affinity to rabbit asialoglycoprotein receptor by SPR assay; parameters: species or system Oryctolagus cuniculus
[2] = tested on: HepG2; assay: Cytotoxicity against human HepG2 cells by MTS assay; assay type: functional
[3] = Stability of compound at pH 7.4 after 24 hrs by HPLC-MS analysis; assay type: physicochemical; conditions: buffer, pH 7.4, 24 h
[4] = Stability of compound at pH 5 after 24 hrs by HPLC-MS analysis; assay type: physicochemical; conditions: buffer, pH 5, 24 h
[5] = tested on: HepG2; assay: Induction of morphological changes in human HepG2 cells assessed as altered microtubule structure at 1 umol after 24 hrs by DAPI staining-based immunofluorescence assay; assay type: functional, cell-based
Outline: (§1)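 HepG2 cells were fixed, permeabilized and immunostained with an anti-α-tubulin antibody, with nuclei counterstained by DAPI. Nuclear and cytoskeletal (microtubule, mitotic spindle) morphology was then examined by immunofluorescence microscopy alongside untreated cells.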

[6] = tested on: HepG2; assay: Induction of morphological changes in human HepG2 cells assessed as mitosis with more than 2 poles at 1 umol after 24 hrs by DAPI staining-based immunofluorescence assay; assay type: functional, cell-based; outline: as §1
[7] = tested on: HepG2; assay: Induction of morphological changes in human HepG2 cells assessed as abnormal nuclei at 1 umol after 24 hrs by DAPI staining-based immunofluorescence assay; assay type: functional, cell-based; outline: as §1

SMILES | Kd [1] | Stability [3] | Stability [4] | CC50 [2] | Activity [5] | Activity [6] | Activity [7]
CC(=O)N[C@H]1[C@H](OCCCCCCNC(=O)CCOCC(COCCC(=O)NCCCCCCO[C@@H]2O[C@H](CO)[C@H](O)[C@H](O)[C@H]2NC(C)=O)(COCCC(=O)NCCCCCCO[C@@H]2O[C@H](CO)[C@H](O)[C@H](O)[C@H]2NC(C)=O)NC(=O)CCCCCCCCCCn2cc(CCCC(=O)O[C@@H](C(=O)O[C@H]3C[C@@]4(O)[C@@H](OC(=O)c5ccccc5)[C@@H]5[C@]6(OC(C)=O)CO[C@@H]6C[C@H](O)[C@@]5(C)C(=O)[C@H](OC(C)=O)C(=C3C)C4(C)C)[C@@H](NC(=O)c3ccccc3)c3ccccc3)nn2)O[C@H](CO)[C@H](O)[C@@H]1O | 1.36 nM | Stable | Stable | 110 nM |  |  | 
CC(=O)N[C@H]1[C@H](OCCCCCCNC(=O)CCOCC(COCCC(=O)NCCCCCCO[C@@H]2O[C@H](CO)[C@H](O)[C@H](O)[C@H]2NC(C)=O)(COCCC(=O)NCCCCCCO[C@@H]2O[C@H](CO)[C@H](O)[C@H](O)[C@H]2NC(C)=O)NC(=O)CCCCCCCCCCN=[N+]=[N-])O[C@H](CO)[C@H](O)[C@@H]1O | 2.16 nM |  |  |  |  |  | 
CC(=O)O[C@H]1C(=O)[C@@]2(C)[C@H]([C@H](OC(=O)c3ccccc3)[C@]3(O)C[C@H](OC(=O)[C@H](O)[C@@H](NC(=O)c4ccccc4)c4ccccc4)C(C)=C1C3(C)C)[C@]1(OC(C)=O)CO[C@@H]1C[C@@H]2O [PACLITAXEL] |  | Stable | Stable | 120 to 210 nM | Active | Active | Active
CC(=O)N[C@@H]1[C@@H](O)[C@@H](O)[C@@H](CO)O[C@H]1n1cc(CCCC(=O)O[C@@H](C(=O)O[C@H]2C[C@@]3(O)[C@@H](OC(=O)c4ccccc4)[C@@H]4[C@]5(OC(C)=O)CO[C@@H]5C[C@H](O)[C@@]4(C)C(=O)[C@H](OC(C)=O)C(=C2C)C3(C)C)[C@@H](NC(=O)c2ccccc2)c2ccccc2)nn1 | 2.21 nM | Stable | Stable | 92 nM |  |  | 

Second part, led by results:

Kd [1] | Stability [3] | Stability [4] | SMILES | CC50 [2] | Activity [5] | Activity [6] | Activity [7]
0.161 nM | Stable | Stable | C=CCO[C@@H]1O[C@H](Cn2cc(CCCC(=O)O[C@@H](C(=O)O[C@H]3C[C@@]4(O)[C@@H](OC(=O)c5ccccc5)[C@@H]5[C@]6(OC(C)=O)CO[C@@H]6C[C@H](O)[C@@]5(C)C(=O)[C@H](OC(C)=O)C(=C3C)C4(C)C)[C@@H](NC(=O)c3ccccc3)c3ccccc3)nn2)[C@H](O)[C@H](O)[C@H]1NC(C)=O | 3250 nM | Active | Active | Active
0.327 nM | Stable | Stable | C=CCO[C@@H]1O[C@H](Cn2cc(CCCC(=O)O[C@H]3C[C@H]4OC[C@@]4(OC(C)=O)[C@H]4[C@H](OC(=O)c5ccccc5)[C@]5(O)C[C@H](OC(=O)[C@H](OC(=O)CCCc6cn(C[C@H]7O[C@@H](OCC=C)[C@H](NC(C)=O)[C@@H](O)[C@H]7O)nn6)[C@@H](NC(=O)c6ccccc6)c6ccccc6)C(C)=C([C@@H](OC(C)=O)C(=O)[C@]34C)C5(C)C)nn2)[C@H](O)[C@H](O)[C@H]1NC(C)=O |  |  |  | 
1.39 nM | Stable | Stable | CC(=O)N[C@@H]1[C@@H](O)[C@@H](O)[C@@H](CO)O[C@H]1n1cc(CCCC(=O)O[C@H]2C[C@H]3OC[C@@]3(OC(C)=O)[C@H]3[C@H](OC(=O)c4ccccc4)[C@]4(O)C[C@H](OC(=O)[C@H](OC(=O)CCCc5cn([C@@H]6O[C@H](CO)[C@H](O)[C@H](O)[C@H]6NC(C)=O)nn5)[C@@H](NC(=O)c5ccccc5)c5ccccc5)C(C)=C([C@@H](OC(C)=O)C(=O)[C@]23C)C4(C)C)nn1 | 22900 nM | Active | Active | Active
 | Stable | Stable | CC(=O)N[C@H]1[C@H](OCCn2cc(CCCC(=O)O[C@H]3C[C@H]4OC[C@@]4(OC(C)=O)[C@H]4[C@H](OC(=O)c5ccccc5)[C@]5(O)C[C@H](OC(=O)[C@H](OC(=O)CCCc6cn(CCO[C@@H]7O[C@H](CO)[C@H](O)[C@H](O)[C@H]7NC(C)=O)nn6)[C@@H](NC(=O)c6ccccc6)c6ccccc6)C(C)=C([C@@H](OC(C)=O)C(=O)[C@]34C)C5(C)C)nn2)O[C@H](CO)[C@H](O)[C@@H]1O |  | Active | Active | Active
249 nM | Stable | Stable | CC(=O)N[C@H]1[C@H](OCCn2cc(CCCC(=O)O[C@@H](C(=O)O[C@H]3C[C@@]4(O)[C@@H](OC(=O)c5ccccc5)[C@@H]5[C@]6(OC(C)=O)CO[C@@H]6C[C@H](O)[C@@]5(C)C(=O)[C@H](OC(C)=O)C(=C3C)C4(C)C)[C@@H](NC(=O)c3ccccc3)c3ccccc3)nn2)O[C@H](CO)[C@H](O)[C@@H]1O | 820 nM | Active | Active | Active
